Source: PMC7825275 (Cancer chemotherapy and pharmacology, 2019)

System: patients with advanced solid tumors
Type: in vivo, human
In short: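 Standard 3+3 escalation with modified Fibonacci steps. Oral veliparib was given every 12 h on days 1–7 of 21-day cycles, with IV carboplatin/paclitaxel on day 3. For the first 46 patients, cycle 1 was chemotherapy alone and DLT was scored in cycle 2; afterwards all three agents were given in cycle 1, which was the DLT cycle. Growth factors were barred in cycles 1–2. MTD was the highest dose with ≤1/6 DLTs.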

## C[C@]1(c2nc3c(C(N)=O)cccc3[nH]2)CCCN1 [veliparib]
All dose levels
  patients with dose-limiting toxicities during DLT observation cycle: 8 patients
Veliparib 80 mg bid
  DLTs at dose level 7: 1/6
Veliparib 120 mg BID, paclitaxel 200 mg/m^2, carboplatin AUC 6, febrile neutropenia, hyponatremia
  DLTs at the MAD, patients with DLT of evaluable patients: 2 of 7
With paclitaxel 200 mg/m^2 and carboplatin AUC 6 (dose level 8)
  maximum administered dose (MAD), veliparib dose: 120 mg BID
